Results on 33 compounds are retold here after ChEMBL document CHEMBL1141218, “Further structure-activity relationship studies of piperidine-based monoamine transporter inhibitors: effects of piperidine ring stereochemistry on potency. Identification of norepinephrine transporter selective ligands and broad-spectrum transporter inhibitors” (J Med Chem, 2005).

Some results are limits rather than exact numbers.

Test [1] has as its target Norepinephrine transporter (Rattus norvegicus, UniProt Q9WTR4). The test can be described thus: Ability to inhibit [3H]NE uptake through NET in rat synaptosomes. The format is subcellular, Brain. A digest of the protocol:
(§1)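 Uptake inhibition values given as Ki. Each experiment tested six drug concentrations in triplicate, with two to four independent experiments per compound. Values are means ± SEM.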

Test [2] deals with Sodium-dependent serotonin transporter (Rattus norvegicus, UniProt P31652). The test can be described thus: Ability to inhibit [3H]5-HT uptake through SERT in rat synaptosomes. The format is subcellular, Brain. A digest of the protocol:
as §1

The target of test [3] is Sodium-dependent dopamine transporter (Rattus norvegicus, UniProt P23977). The test can be described thus: Ability to inhibit [3H]DA uptake through DAT in rat synaptosomes. The format is subcellular, Brain. The gist of the method: as §1
Chain of Sodium-dependent dopamine transporter (P23977 whole entry): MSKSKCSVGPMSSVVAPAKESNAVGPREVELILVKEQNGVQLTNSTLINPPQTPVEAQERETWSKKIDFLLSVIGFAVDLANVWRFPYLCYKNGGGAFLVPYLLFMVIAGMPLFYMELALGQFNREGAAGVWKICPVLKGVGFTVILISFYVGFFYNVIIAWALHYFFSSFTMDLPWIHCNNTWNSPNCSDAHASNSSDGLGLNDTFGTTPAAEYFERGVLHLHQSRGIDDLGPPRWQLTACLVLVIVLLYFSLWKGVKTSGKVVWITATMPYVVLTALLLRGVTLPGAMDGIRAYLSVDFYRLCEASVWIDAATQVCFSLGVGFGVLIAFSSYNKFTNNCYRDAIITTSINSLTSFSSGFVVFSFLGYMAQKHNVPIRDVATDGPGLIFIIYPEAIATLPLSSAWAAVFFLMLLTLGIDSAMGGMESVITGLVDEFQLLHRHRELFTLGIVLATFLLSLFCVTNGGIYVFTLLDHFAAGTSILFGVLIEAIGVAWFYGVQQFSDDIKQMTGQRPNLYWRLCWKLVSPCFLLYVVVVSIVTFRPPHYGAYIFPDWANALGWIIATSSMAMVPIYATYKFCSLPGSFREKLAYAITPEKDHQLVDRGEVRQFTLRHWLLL
Test [4] has as its target Monoamine transporters; serotonin & dopamine (Rattus norvegicus) (UniProt P31652+P23977). The test can be described thus: Selectivity towards rat SERT over DAT. The format is protein assay.

Chain of Norepinephrine transporter (Q9WTR4 whole entry): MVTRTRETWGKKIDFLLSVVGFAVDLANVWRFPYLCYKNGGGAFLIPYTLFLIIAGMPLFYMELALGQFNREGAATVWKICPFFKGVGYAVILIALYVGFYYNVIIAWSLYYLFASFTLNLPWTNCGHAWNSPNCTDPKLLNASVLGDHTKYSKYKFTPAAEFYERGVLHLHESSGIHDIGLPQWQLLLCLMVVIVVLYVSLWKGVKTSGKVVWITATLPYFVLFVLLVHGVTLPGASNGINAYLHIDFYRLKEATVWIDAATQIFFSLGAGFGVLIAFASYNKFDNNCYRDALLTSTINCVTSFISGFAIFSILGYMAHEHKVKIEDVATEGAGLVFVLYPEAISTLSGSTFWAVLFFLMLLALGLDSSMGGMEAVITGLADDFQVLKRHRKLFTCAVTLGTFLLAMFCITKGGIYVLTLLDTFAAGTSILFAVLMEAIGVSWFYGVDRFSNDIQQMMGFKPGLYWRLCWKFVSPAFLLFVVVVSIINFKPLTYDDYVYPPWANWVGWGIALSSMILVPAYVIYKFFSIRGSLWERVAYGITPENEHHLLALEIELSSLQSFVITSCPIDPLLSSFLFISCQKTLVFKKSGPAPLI
Chain of Monoamine transporters; serotonin & dopamine (Rattus norvegicus) (P23977 whole entry, looked up): as the sequence (P23977 whole entry) above
Chain of Monoamine transporters; serotonin & dopamine (Rattus norvegicus) (P31652 whole entry, looked up): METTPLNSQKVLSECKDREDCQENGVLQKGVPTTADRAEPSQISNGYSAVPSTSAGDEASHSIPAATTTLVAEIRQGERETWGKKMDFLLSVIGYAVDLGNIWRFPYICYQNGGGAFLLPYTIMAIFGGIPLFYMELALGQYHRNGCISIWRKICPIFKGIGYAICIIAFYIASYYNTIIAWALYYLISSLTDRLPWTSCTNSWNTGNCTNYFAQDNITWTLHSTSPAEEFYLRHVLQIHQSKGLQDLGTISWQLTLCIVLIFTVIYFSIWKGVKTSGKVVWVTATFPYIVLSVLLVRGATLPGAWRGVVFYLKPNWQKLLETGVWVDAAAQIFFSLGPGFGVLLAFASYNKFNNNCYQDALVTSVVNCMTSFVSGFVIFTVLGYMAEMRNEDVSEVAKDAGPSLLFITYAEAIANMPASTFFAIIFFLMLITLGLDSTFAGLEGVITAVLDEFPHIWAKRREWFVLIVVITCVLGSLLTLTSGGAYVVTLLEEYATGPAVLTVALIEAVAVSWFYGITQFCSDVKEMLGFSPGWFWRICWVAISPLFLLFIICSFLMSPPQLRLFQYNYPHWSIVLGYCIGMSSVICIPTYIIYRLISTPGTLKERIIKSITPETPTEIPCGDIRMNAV
Chain of Sodium-dependent serotonin transporter (P31652 whole entry): as the sequence (P31652 whole entry, looked up) above

In the case of `CN1CC[C@@H](c2ccc(Cl)cc2)[C@H](CSCC(=O)NCCc2ccccc2)C1`, the values for the Ki in test [1], in test [2] and in test [3] were 178 nM, 68 nM and 23 nM, respectively. The Ratio Ki in test [4] was found to be 2.97.
On to `CN1CC[C@H](c2ccc(Cl)cc2)[C@H](CSCCO)C1`, for which the inhibition constant Ki (commonly a dissociation constant, usually derived from enzyme kinetics or from competition with a known ligand) turned out to be 26 nM in test [1], 185 nM in test [2] and 37 nM in test [3]. The Ratio Ki in test [4] amounted to 5.
On the same counts, the results for `COC(=O)CSC[C@@H]1CN(C)CC[C@@H]1c1ccc(Cl)cc1` are 22 nM, 182 nM, 38 nM and 4.88.
On the same counts, the results for `CN1CC[C@H](c2ccc(Cl)cc2)[C@H](CSCC(N)=O)C1` are 69 nM, 21 nM, 54 nM and 0.39.
The matching figures for `CN1CC[C@@H](c2ccc(Cl)cc2)[C@@H](CSCC(=O)NCCc2ccccc2)C1`: 100 nM, 121 nM, 112 nM and 1.08.
`CN1CC[C@@H](c2ccc(Cl)cc2)[C@@H](CSCC(=O)NCc2ccccc2)C1`: the Ki in test [1] amounted to 54 nM; in test [2] it was 22 nM; in test [3] it was 302 nM. For the same compound, the Ratio Ki in test [4] is 0.07.
The matching figures for `CN1CC[C@@H](c2ccc(Cl)cc2)[C@H](CSCC(=O)NCc2ccccc2)C1`: 32 nM, 753 nM, 1570 nM and 0.48.
As for `COC(=O)[C@H]1CN(C)CC[C@H]1c1ccc(Cl)cc1`, the Ki is 415 nM in test [1], 56 nM in test [2] and 1560 nM in test [3]. Also, the Ratio Ki in test [4] came out at 0.04.
In the case of `CNC(=O)CSC[C@H]1CN(C)CC[C@H]1c1ccc(Cl)cc1`, the Ki in test [2] is 1770 nM; in test [3], 215 nM.
Consider `COC(=O)CSC[C@H]1CN(C)CC[C@H]1c1ccc(Cl)cc1`, for which the results for the Ki in test [1], in test [2] and in test [3] were 98 nM, 403 nM and 598 nM, respectively. Further, in test [4], the Ratio Ki turned out to be 0.67.
On the same counts, the results for `CN1CC[C@@H](c2ccc(Cl)cc2)[C@H](CSCCO)C1` are 123 nM, 129 nM, 185 nM and 0.69.
The matching figures for `CC(C)NC(=O)CSC[C@H]1CN(C)CC[C@H]1c1ccc(Cl)cc1`: 11 nM, 36 nM, 142 nM and 0.25.
The matching figures for `CN1CC[C@@H](c2ccc(Cl)cc2)[C@@H](CSCC(=O)Nc2ccccc2)C1`: 1060 nM, 91 nM, 80 nM and 1.13.
In the case of `CNC(=O)CSC[C@@H]1CN(C)CC[C@H]1c1ccc(Cl)cc1`, the Ki in test [2] worked out at 116 nM; in test [3] it was 164 nM.
For the compound `CN1CC[C@H](c2ccc(Cl)cc2)[C@H](CSCC(=O)NCc2ccccc2)C1`, the Ki in test [1] was determined as 85 nM; in test [2], 23 nM; in test [3], 3.9 nM. The Ratio Ki in test [4] was found to be 5.81.
The matching figures for `CC(C)NC(=O)CSC[C@@H]1CN(C)CC[C@H]1c1ccc(Cl)cc1`: 67 nM, 138 nM, 663 nM and 0.21.
The matching figures for `CC(=O)OCCSC[C@H]1CN(C)CC[C@H]1c1ccc(Cl)cc1`: 610 nM, 125 nM, 177 nM and 0.71.
For the compound `CN1CC[C@H](c2ccc(Cl)cc2)[C@H](CSCC(=O)N2CCCCC2)C1`, the Ki in test [1] was found to be 13 nM; in test [2], 42 nM; in test [3], 34 nM. For the same compound, the Ratio Ki in test [4] is 1.22.
On the same counts, the results for `CN1CC[C@@H](c2ccc(Cl)cc2)[C@@H](CSCCO)C1` are greater than 3000 nM, 305 nM, 160 nM and 1.91.
Turning to `CN1CC[C@@H](c2ccc(Cl)cc2)[C@H](CSCC(N)=O)C1`, the Ki stood at 53 nM in test [1], 545 nM in test [2] and 1100 nM in test [3]. Besides, the Ratio Ki in test [4] was 0.49.
The matching figures for `CN1CC[C@H](c2ccc(Cl)cc2)[C@H](CSCC(=O)N(C)C)C1`: 63 nM, 8.8 nM, 17 nM and 0.53.
On the same counts, the results for `CN1CC[C@@H](c2ccc(Cl)cc2)[C@@H](CSCC(=O)Nc2cccc3ccccc23)C1` are 101 nM, 108 nM, 102 nM and 1.06.
The matching figures for `CN1CC[C@@H](c2ccc(Cl)cc2)[C@H](CSCCOC(=O)c2ccccc2)C1`: 56 nM, 71 nM, 378 nM and 0.19.
For the compound `CC(=O)OCCSC[C@@H]1CN(C)CC[C@H]1c1ccc(Cl)cc1`, the Ki in test [1] turned out to be 52 nM; in test [2], 130 nM; in test [3], 536 nM. In test [4], the Ratio Ki is 0.24.
The matching figures for `CN1CC[C@@H](c2ccc(Cl)cc2)[C@@H](CSCCOC(=O)c2ccccc2)C1`: 143 nM, 270 nM, 1470 nM and 0.18.
Consider `CNC(=O)CSC[C@@H]1CN(C)CC[C@@H]1c1ccc(Cl)cc1`, for which the results for the Ki in test [2] and in test [3] were 347 nM and 311 nM, respectively.
As to `CN1CC[C@@H](c2ccc(Cl)cc2)[C@H](CSCC(=O)N(C)C)C1`, the values for the Ki in test [1], in test [2] and in test [3] were 218 nM, 186 nM and greater than 3000 nM, respectively. In addition, the Ratio Ki in test [4] was less than 0.06.
On the same counts, the results for `CC(C)NC(=O)CSC[C@@H]1CN(C)CC[C@@H]1c1ccc(Cl)cc1` are 16 nM, 154 nM, 13 nM and 11.5.
With `COC(=O)CSC[C@@H]1CN(C)CC[C@H]1c1ccc(Cl)cc1`, the figures for the Ki in test [1], in test [2] and in test [3] were 57 nM, 69 nM and 2620 nM, respectively. Also, in test [4], the Ratio Ki is 0.03.
The matching figures for `CN1CC[C@@H](c2ccc(Cl)cc2)[C@@H](CSCC(=O)N(C)C)C1`: 47 nM, 173 nM, 176 nM and 0.98.
On the same counts, the results for `CN1CC[C@@H](c2ccc(Cl)cc2)[C@@H](CSCC(=O)N2CCCCC2)C1` are 134 nM, 572 nM, greater than 3000 nM and less than 0.19.
On the same counts, the results for `CN1CC[C@@H](c2ccc(Cl)cc2)[C@H](CSCC(=O)N2CCCCC2)C1` are 82 nM, 190 nM, greater than 3000 nM and less than 0.06.
Take `CC(=O)OCCSC[C@@H]1CN(C)CC[C@@H]1c1ccc(Cl)cc1`: the Ki is 30 nM in test [1], 469 nM in test [2] and 46 nM in test [3]. In addition, the Ratio Ki in test [4] was determined as 10.1.
